Assay results: BindingDB's records for doi:10.1016/j.bmc.2008.10.090 (Virginia Polytechnic Institute and State University, 2009)

Columns and labels:
[1] = target: T1, M-phase inducer phosphatase 2 (Homo sapiens, UniProt P30305); assay: Inhibition of histidine-tagged human recombinant Cdc25B catalytic domain expressed in Escherichia coli
T1 sequence (P30305 whole entry): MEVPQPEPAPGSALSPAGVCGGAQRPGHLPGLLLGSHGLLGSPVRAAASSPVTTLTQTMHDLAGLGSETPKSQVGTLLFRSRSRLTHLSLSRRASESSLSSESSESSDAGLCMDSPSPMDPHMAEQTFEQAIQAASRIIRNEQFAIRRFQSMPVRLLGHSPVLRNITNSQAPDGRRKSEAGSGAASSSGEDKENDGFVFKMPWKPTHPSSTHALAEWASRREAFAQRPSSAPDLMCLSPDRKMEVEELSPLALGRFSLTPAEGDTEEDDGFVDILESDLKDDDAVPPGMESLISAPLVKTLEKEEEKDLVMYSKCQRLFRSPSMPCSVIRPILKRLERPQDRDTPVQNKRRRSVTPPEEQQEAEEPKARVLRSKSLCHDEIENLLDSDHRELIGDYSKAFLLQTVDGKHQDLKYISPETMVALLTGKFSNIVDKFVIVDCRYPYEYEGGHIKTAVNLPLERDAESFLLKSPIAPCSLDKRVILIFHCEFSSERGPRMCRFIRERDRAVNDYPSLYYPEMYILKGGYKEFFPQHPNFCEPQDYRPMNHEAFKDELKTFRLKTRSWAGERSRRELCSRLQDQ

[2] = target: T2, Dual specificity protein phosphatase 1 (Mus musculus, UniProt P28563); assay: Inhibition of histidine-tagged mouse MKP1 catalytic domain expressed in […]
T2 sequence (P28563 whole entry): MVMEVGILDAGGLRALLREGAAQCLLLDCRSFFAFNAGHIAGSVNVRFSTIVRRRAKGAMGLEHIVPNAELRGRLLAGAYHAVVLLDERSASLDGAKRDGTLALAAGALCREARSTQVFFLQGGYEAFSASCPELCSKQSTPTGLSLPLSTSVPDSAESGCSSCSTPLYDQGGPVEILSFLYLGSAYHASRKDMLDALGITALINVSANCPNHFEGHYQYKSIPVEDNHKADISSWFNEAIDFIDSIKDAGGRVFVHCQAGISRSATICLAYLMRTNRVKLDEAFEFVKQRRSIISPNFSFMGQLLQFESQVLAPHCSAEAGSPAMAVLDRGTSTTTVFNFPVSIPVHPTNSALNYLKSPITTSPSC

[3] = target: T3, Dual specificity protein phosphatase 6 (Rattus norvegicus, UniProt Q64346); assay: Inhibition of histidine-tagged rat recombinant MKP3 catalytic domain expressed in Escherichia coli BL21(DE3)
T3 sequence (Q64346 whole entry): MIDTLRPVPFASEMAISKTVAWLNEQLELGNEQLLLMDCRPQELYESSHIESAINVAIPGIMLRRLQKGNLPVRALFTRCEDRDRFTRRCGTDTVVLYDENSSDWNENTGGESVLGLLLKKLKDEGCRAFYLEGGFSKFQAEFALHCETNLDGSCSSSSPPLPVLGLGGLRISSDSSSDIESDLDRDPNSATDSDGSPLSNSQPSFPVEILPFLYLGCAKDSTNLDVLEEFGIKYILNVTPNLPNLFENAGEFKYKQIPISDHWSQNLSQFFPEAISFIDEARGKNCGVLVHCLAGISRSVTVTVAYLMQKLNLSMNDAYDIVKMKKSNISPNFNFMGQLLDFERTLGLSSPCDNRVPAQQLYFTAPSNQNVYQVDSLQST
Procedure, shortened: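 Recombinant MKP-3 was expressed from a bacterial plasmid. Phosphatase activity was read from O-methyl fluorescein phosphate hydrolysis in a 25 μL final mixture, incubated 20 or 60 min at ambient temperature. Product fluorescence was read at excitation 485 nm and emission 530 nm. IC50 came from at least six inhibitor concentrations.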

| IC50 [1] | IC50 [2] | IC50 [3] | SMILES |
| --- | --- | --- | --- |
| > 50 µM | > 50 µM | > 50 µM | O=CCNc1cc(O)c2ccccc2c1O [2-(2-hydroxyethylamino)naphthalene-1,4-dione] |
| > 50 µM | > 50 µM | > 50 µM | Cc1c(NCC=O)c(O)c2ccccc2c1O [2-(2-hydroxyethylamino)-3-methylnaphthalene-1,4-dione] |
